Shown are actives, neighbours in structure and some others; about 2.6% of the full set was active somewhere.
S100A4 inh HTS – inhibitors of human S100A4 binding to myosin IIA peptide; P26447; S100A4/TAMRA-MyoIIA peptide fluorescence polarization; inhibition, % at 10.7 µM; 360,000 tested, 0.14% active;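 active = mean inhibition of at least 70% across replicates, with every replicate also reaching that level; inconclusive = mean inhibition reaches 70% but some replicates fall short; inactive = mean inhibition below 70%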
Target sequence (P26447 whole entry, looked up): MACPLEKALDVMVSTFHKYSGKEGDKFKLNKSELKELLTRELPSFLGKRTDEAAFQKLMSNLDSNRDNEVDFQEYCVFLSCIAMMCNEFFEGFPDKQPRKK
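Material: S100A4 monomer (human). Medium: Calcium-containing HEPES buffer, pH 7.2. Probe or stimulus: labelled myosin peptide probe, 5 nM. Compound dosing: one concentration per compound. Timing: polarization read 5 min after assay mix addition, stable 5–60 min. Benchmarks: DMSO as neutral control, TFP as positive control.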
FN deposit inh – fibronectin deposition inhibition; AH1F fibroblasts, Alexa488-fibronectin deposition fluorescence, overnight; inhibition, % at 12.6 µM; 350,000 tested, 0.086% active;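 active = mean inhibition across replicates of 30% or more, regardless of how many single replicates reach that level; inconclusive = mean under 30% yet at least half of replicates reach 30%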
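material = AH1F fibroblast monolayer depositing Alexa488-labelled fibronectin into matrix | amount = 10000 AH1F cells/well | buffer or medium = DMEM plus 2% serum, read in PBS | incubation = 1 h cell adhesion before compound, then overnight fibronectin incubation | detection = fluorescence at 485 nm excitation, 525 nm emission | evaluation = percent inhibition as loss of matrix-bound fibronectin fluorescence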
rRNA inh HTS – inhibits bacterial ribosomal RNA function over humanized ribosomes | E. coli WT GFP vs humanized-ribosome RFP mutants, fluorescence, 24 h; active compounds read low; DMSO median 0, no signal -100 | GFP signal change (wild-type ribosome), % (no concentration beside the values) | 350,000 tested, 1.6% active | AID 720706;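 active = significant combined selectivity score with lowered wild-type GFP, culture density cut under 30%, mutant RFP and density less affected; inactive = any of these conditions unmet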
HIV Env fusion – HIV envelope-mediated fusion inhibition; HeLa-JRFL Env/CEM21 cell fusion, luciferase; inhibition, % at 12.3 µM; 360,000 tested, 1.1% active; AID 651610;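 active = mean replicate inhibition score of at least 50 and every replicate individually at or above 50; inconclusive = only one of the two criteria met; inactive = mean below 50 and not all replicates reaching 50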
Vif inh – inhibitors of HIV Vif; HEK293T cells, Vif self-association by quenched fluorescence, imaging, 24 h; inhibition, % at 7.49 µM; 340,000 tested, 0.35% active; AID 602346; in the data active = inhibition above about 50%, passing the limit was not always enough; inconclusive = no clear call, values can overlap the other calls; inactive = below about 31%
miR-122 sensor – inhibitors of miR-122 in Huh7 cells. Huh7 miR-122 Renilla luciferase sensor, 48 h; neutral wells = 0, positive control = 100. activation (reporter increase), % at 12.5 µM. 340,000 tested, 0.3% active;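 active = mean replicate activation score at least 90 and every replicate individually at or above 90; inconclusive = only one of the two criteria met; inactive = neither criterion met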;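 also: higher luciferase means less miR-122 activity so hits act as miR-122 inhibitors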
Each line names hits and unclear results; the compound was inactive in the other large screens; ! = not confirmed by another sample; [ ] = remark or other dose.

CCCCCc1ccc(-c2ccc(/C=C/C(=O)O)cc2)nc1	none (no result: S100A4 inh HTS, rRNA inh HTS)
Cc1cccc(NC2=C/C(=N/S(=O)(=O)c3cccs3)c3ccccc3C2=O)c1	HIV Env fusion 75.6 (no result: S100A4 inh HTS, rRNA inh HTS, miR-122 sensor)
C[C@@H]1CN([C@H](C)CO)C(=O)c2cc(NS(=O)(=O)c3ccc(Cl)cc3)ccc2O[C@@H](C)CCCCO[C@H]1CN(C)S(=O)(=O)c1cccs1	HIV Env fusion 62.6[16.7 µM] (no result: Vif inh)
Cc1noc(C)c1S(=O)(=O)Nc1ccc2c(c1)C(=O)N([C@H](C)CO)C[C@@H](C)[C@@H](CN(C)C(=O)Nc1ccc(C(F)(F)F)cc1)OCCCC[C@@H](C)O2	none (no result: FN deposit inh, Vif inh)
COc1ccc(OC)c(S(=O)(=O)Nc2cc3c4c(c2)CCN4C(=O)CC3)c1	miR-122 sensor 143
COc1cccc(N2CCN(C(=O)CCc3nnc4ccc(N5CCCC5)nn34)CC2)c1	none
COc1ccc(C)cc1S(=O)(=O)Nc1ccc(F)cc1	miR-122 sensor 113 (no result: rRNA inh HTS)
O=C1C=CC(=O)N1CCCCCCCCCCN1C(=O)C=CC1=O	FN deposit inh 44
O=C1CN(C(=O)c2ccc(Br)o2)C(c2ccccc2)c2cc(Cl)ccc2N1 (stereo unspecified)	HIV Env fusion 58.2
C[C@@H]1CN([C@@H](C)CO)C(=O)Cc2cc(NC(=O)Nc3ccccc3)ccc2O[C@H]1CN(C)Cc1ccc(C(F)(F)F)cc1	none (no result: FN deposit inh, Vif inh)
CCC(=O)N(C)C[C@H]1Oc2ncc(-c3ccc(C(=O)N(C)C)cc3)cc2C(=O)N([C@@H](C)CO)C[C@H]1C	S100A4 inh HTS 111 (no result: FN deposit inh, Vif inh)
COc1cccc(CNc2ccc3c(c2)CCC3)c1	Vif inh 60 (no result: S100A4 inh HTS, rRNA inh HTS)
S=C(c1ccc(Br)cc1)N1CCN(Cc2ccccc2)CC1	rRNA inh HTS -22 (no result: FN deposit inh, HIV Env fusion, Vif inh)
C[C@@H]1CN([C@@H](C)CO)S(=O)(=O)c2ccc(C3=CCCCC3)cc2O[C@@H]1CN(C)Cc1cccnc1	none (no result: FN deposit inh, Vif inh, miR-122 sensor)
O=C(c1ccncc1)N1CCc2ccccc2C1	none (no result: HIV Env fusion)
CCOc1ccc(S(=O)(=O)Nc2cc(C)ccn2)c2ccccc12	miR-122 sensor 237 (no result: S100A4 inh HTS, rRNA inh HTS)
Cc1ccc(S(=O)(=O)Nc2ccc3c(c2)CC(=O)N([C@H](C)CO)C[C@H](C)[C@@H](CN(C)CC2CCCCC2)O3)cc1	none (no result: FN deposit inh, HIV Env fusion, Vif inh)
CC1(c2ccc(OCC#N)cc2)C=C(c2ccc(OCC#N)cc2)n2nc(C(F)(F)F)nc2N1 (stereo unspecified)	rRNA inh HTS -27 (no result: miR-122 sensor)
Cc1ccc(N2C(=O)N3[C@H](c4ccc(F)cc4)[C@@H]4C(=O)N(C5CCCCC5)C(=O)[C@@H]4[C@]3(Cc3ccccc3)C2=O)cc1	HIV Env fusion 55.8 (no result: miR-122 sensor)
CN(Cc1cnc2nc(N)nc(N)c2n1)c1ccc(C(=O)N[C@@H](CCC(=O)O)C(=O)O)cc1	HIV Env fusion 62! (no result: rRNA inh HTS)
CN(C)CCCNC(=O)[C@H]1[C@H](CO)[C@H]2Cn3c(ccc(-c4cccc(F)c4)c3=O)[C@@H]1N2	none (no result: FN deposit inh, Vif inh, miR-122 sensor)
C[C@H]1CN([C@@H](C)CO)S(=O)(=O)c2ccc(-c3ccc(C(=O)N(C)C)cc3)cc2O[C@@H]1CN(C)C(=O)C1CCC1	none (no result: HIV Env fusion, Vif inh)
COc1cccc(NC(=O)N(C)C[C@@H]2OCc3ccccc3-c3c(n(C)c4ccccc34)C(=O)N([C@@H](C)CO)C[C@@H]2C)c1	S100A4 inh HTS 97.1, HIV Env fusion 57.4[16.7 µM] (no result: Vif inh, miR-122 sensor)
C[C@H]1CN([C@@H](C)CO)S(=O)(=O)c2ccc(-c3cccc(F)c3)cc2O[C@@H]1CN(C)S(=O)(=O)c1ccc(F)cc1	none (no result: Vif inh)
COc1ccc(OCC(=O)Nc2ccc(N3CCN(C(=O)c4ccccc4)CC3)c(Cl)c2)cc1	HIV Env fusion 62 (no result: FN deposit inh, Vif inh, miR-122 sensor)
CC(=O)N1[C@H](CO)[C@H](c2ccc(-c3ccccc3)cc2)[C@@H]1CNC(=O)C1CC1	none (no result: S100A4 inh HTS, HIV Env fusion, Vif inh)
CNC[C@H]1OCCCC[C@H](C)Oc2ccc(NC(=O)Nc3ccccc3)cc2C(=O)N([C@@H](C)CO)C[C@@H]1C	none (no result: FN deposit inh, Vif inh)
Cc1noc(C)c1NC(=O)Nc1ccc2c(c1)C(=O)N([C@@H](C)CO)C[C@H](C)[C@H](CN(C)C(=O)CCCN(C)C)OCCCC[C@H](C)O2	none (no result: FN deposit inh, Vif inh)
C[C@H](CO)N1C[C@H](C)[C@H](CN(C)C)Oc2ccc(NC(=O)CCN3CCOCC3)cc2C1=O	none (no result: FN deposit inh, HIV Env fusion, Vif inh)
Cc1ccc(Cc2c(-c3ccc(Br)cc3)nc3ccc(Cl)cn23)cc1	rRNA inh HTS -26.6, HIV Env fusion inconclusive
C[C@H](CO)N1C[C@H](C)[C@H](CN(C)S(=O)(=O)c2cn(C)cn2)Oc2ccc(NC(=O)CCCCCC(=O)Nc3ccccc3N)cc2CC1=O	none (no result: Vif inh)
COc1cc(-c2ccc3sc(-c4ccsc4)c(C#CCO)c3c2)cc(OC)c1OC	none
C[C@H]1CN([C@@H](C)CO)C(=O)c2cc(-c3ccccc3)cnc2O[C@@H]1CN(C)C(=O)c1cccc(F)c1	FN deposit inh 38 (no result: S100A4 inh HTS, Vif inh)
CC1Cc2ccccc2N1C(=O)c1ccc(N2CCCC2)c([N+](=O)[O-])c1 (stereo unspecified)	none
CCOc1ccc(/C=C2\SC(=S)N(C(C(=O)O)c3ccccc3)C2=O)cc1OC (stereo unspecified)	none
O=S1(=O)N[C@H](Cc2ccccc2)COc2cccc(N3CCCC3)c21	none (no result: Vif inh, miR-122 sensor)
CC1(C)CC(=O)C=C(c2ccc(COC(=O)/C=C/c3ccccc3)cc2)C1=O	none (no result: FN deposit inh, Vif inh)
C=CCn1c(SCC(=O)NCc2ccco2)nc2sc3c(c2c1=O)CCCC3	none (no result: S100A4 inh HTS, FN deposit inh, rRNA inh HTS, HIV Env fusion)
Cc1noc(C)c1S(=O)(=O)N(C)C[C@@H]1OCCCC[C@H](C)Oc2ccc(NS(=O)(=O)c3cccs3)cc2C(=O)N([C@H](C)CO)C[C@H]1C	none (no result: FN deposit inh, Vif inh)
CSc1nc(C)c(C(=O)Nc2ccccc2)c(C)c1C#N	rRNA inh HTS -21 (no result: FN deposit inh, HIV Env fusion, Vif inh)
Cc1ccc(S(=O)(=O)Nc2cccc3c2O[C@@H](CN(C)S(C)(=O)=O)[C@@H](C)CN([C@H](C)CO)C3=O)cc1	none (no result: FN deposit inh, Vif inh)
COc1ccc([C@@H]2C/C=C\C[C@@H](c3ccccc3)NC(=O)CCC(=O)N2)c(OC)c1	none (no result: S100A4 inh HTS, HIV Env fusion, Vif inh, miR-122 sensor)
Cc1ccc(C2(CCNCc3ccco3)CCOC(C(C)C)C2)cc1 (stereo unspecified)	none
C[C@@H]1CN([C@@H](C)CO)C(=O)c2cccc(NC(=O)Nc3ccc(C(F)(F)F)cc3)c2O[C@@H]1CN(C)C(=O)Nc1ccc(C(F)(F)F)cc1	none (no result: FN deposit inh, Vif inh)
Cc1ccc(S(=O)(=O)Nc2ccc3c(c2)C(=O)N([C@H](C)CO)C[C@@H](C)[C@@H](CN(C)C(=O)NC(C)C)OCCCC[C@@H](C)O3)cc1	S100A4 inh HTS 106.9 (no result: Vif inh)
CCC(=O)N1CCN(c2cc(NCC3CCCO3)c(F)cc2[N+](=O)[O-])CC1 (stereo unspecified)	none (no result: miR-122 sensor)
O=C(CSc1nc2ncc(Cl)cc2[nH]1)c1c[nH]c2ccccc12	FN deposit inh 33
COc1ccc(NS(=O)(=O)c2cc(Br)cc3c2N(C(C)=O)CC3)cc1	miR-122 sensor 189
O=C(c1cc(COc2ccc(F)cc2Cl)on1)N1CCC(c2ccncc2)CC1	none
COc1cc(OC)c(OC)cc1/C=C1\CC(C)C/C(=C\c2cc(OC)c(OC)cc2OC)C1=O (stereo unspecified)	rRNA inh HTS -22
COc1cccc(NC(=O)c2ccc(-c3ccccc3[N+](=O)[O-])o2)c1	none (no result: miR-122 sensor)
C[C@H](CO)N1C[C@H](C)[C@H](CN(C)Cc2ccccc2F)Oc2cc(C3=CCCC3)ccc2S1(=O)=O	HIV Env fusion 68[16.7 µM] (no result: Vif inh)
Cc1ccc2c(c1)C(c1ccc(F)cc1)N(C(=O)c1ccccc1Br)CC(=O)N2 (stereo unspecified)	rRNA inh HTS -26.4
